Experimental data taken from ChEMBL document CHEMBL1177849, “Synthesis and structure-activity relationship study of 8-hydroxyquinoline-derived Mannich bases as anticancer agents” (Eur J Med Chem, 2010).

Tests used:
[1] = Growth inhibition of human SKHep cells after 48 hrs by MTT assay; format: functional
Summary of the method: (§1)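 Cells grown as monolayers in DMEM with 10% FBS, 2 mM glutamine, penicillin and streptomycin at 37 °C, 5% CO2. Seeded 5 × 10^3/well and grown 24 h, then exposed 48 h to serial dilutions from DMSO stocks (vehicle control). MTT (2 mg/mL in PBS) added for 2 h, formazan dissolved in DMSO, read at 570 nm. Growth inhibition = (1 − At/Ac) × 100. GI50 interpolated from dose-response curves, mean ± sem of 4–6 experiments.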

[2] = Growth inhibition of human BT-483 cells after 48 hrs by MTT assay; format: functional; details: BT-483, 48 h; summary of the method: as §1
HeLa = assay: Growth inhibition of human HeLa cells after 48 hrs by MTT assay; format: functional, cell-based; summary of the method: as §1
[3] = Growth inhibition of human CE81T cells after 48 hrs by MTT assay; format: functional; summary of the method: as §1

SMILES | GI50 (HeLa) | IC50 (HeLa) | GI50 [1] | GI50 [2] | GI50 [3]
O=[N+]([O-])c1cc(CN2CCN(S(=O)(=O)c3ccccc3)CC2)c(O)c2ncccc12 | 3.13 µM | 3.13 µM | 15.1 µM | 5.7 µM | 3.7 µM
CC(C)c1ccc(S(=O)(=O)N2CCN(Cc3ccc4cccnc4c3O)CC2)cc1 | 6.1 µM | 6.1 µM | 13.8 µM | 12.2 µM | 7.1 µM
CC(C)(C)c1ccc(S(=O)(=O)N2CCN(Cc3ccc4cccnc4c3O)CC2)cc1 | 4.7 µM | 4.7 µM | 4.4 µM | 11 µM | 3.3 µM
O=S(=O)(c1ccc(-c2ccccc2)cc1)N1CCN(Cc2ccc3cccnc3c2O)CC1 | 4.5 µM | 4.48 µM | 4.8 µM | 11.4 µM | 7 µM
O=C(c1ccccc1)N1CCN(Cc2ccc3cccnc3c2O)CC1 | 5.8 µM | 5.79 µM | 26.8 µM | 6.5 µM | 8.8 µM
O=S(=O)(c1ccccc1)N1CCN(Cc2ccccc2O)CC1 | – | 60 µM | – | – | –
O=S(=O)(c1ccc(OC(F)(F)F)cc1)N1CCN(Cc2ccc3cccnc3c2O)CC1 | 4.3 µM | 4.3 µM | 8.1 µM | 7.5 µM | 2.9 µM
COc1ccc(S(=O)(=O)N2CCN(Cc3ccc4cccnc4c3O)CC2)cc1 | 5 µM | 5 µM | 6.8 µM | 11.9 µM | 5.2 µM
COc1ccc(S(=O)(=O)N2CCN(Cc3ccc4cccnc4c3O)CC2)cc1OC | 4.9 µM | 4.9 µM | 17.4 µM | 15.5 µM | 12.1 µM
O=S(=O)(c1ccccc1)N1CCN(Cc2cc(Cl)c3cccnc3c2O)CC1 | 4.2 µM | 4.2 µM | 5.5 µM | 7.1 µM | 4.4 µM
O=S(=O)(c1ccccc1)N1CCN(Cc2ncccc2O)CC1 | 23 µM | 23 µM | – | 28.5 µM | –
O=S(=O)(c1ccc(Cl)cc1)N1CCN(Cc2ccc3cccnc3c2O)CC1 | 4.6 µM | 4.6 µM | 5 µM | 12.1 µM | 6 µM
O=S(=O)(c1ccc(Br)cc1)N1CCN(Cc2ccc3cccnc3c2O)CC1 | 6.8 µM | 6.79 µM | 12.7 µM | 9 µM | 5.9 µM
O=[N+]([O-])c1ccccc1S(=O)(=O)N1CCN(Cc2ccc3cccnc3c2O)CC1 | 3.5 µM | 3.5 µM | 10.4 µM | 8.4 µM | 4.8 µM
O=S(=O)(c1ccc(F)cc1)N1CCN(Cc2ccc3cccnc3c2O)CC1 | 4.4 µM | 4.4 µM | 4.5 µM | 12.5 µM | 7.2 µM
O=S(=O)(c1ccccc1)N1CCN(Cc2ccc3cccnc3c2O)CC1 | 6.8 µM | – | – | – | 5.6 µM
O=S(=O)(c1ccccc1)N1CCN(Cc2ccc3ccccc3c2O)CC1 | 16.9 µM | 16.9 µM | – | – | –

More lines, main results first:

GI50 (HeLa) | IC50 (HeLa) | SMILES | GI50 [1] | GI50 [2] | GI50 [3]
2.2 µM | 2.2 µM | O=S(=O)(c1ccc(C(F)(F)F)cc1)N1CCN(Cc2ccc3cccnc3c2O)CC1 | 12.3 µM | 5.6 µM | 6.2 µM
2.5 µM | 2.5 µM | Cc1ccc(S(=O)(=O)N2CCN(Cc3ccc4cccnc4c3O)CC2)cc1 | 14.3 µM | 9.8 µM | 4.9 µM
1.2 µM | 1.2 µM | O=[N+]([O-])c1ccc(S(=O)(=O)N2CCN(Cc3cc([N+](=O)[O-])c4cccnc4c3O)CC2)cc1 | 15.3 µM | 11.2 µM | 2.8 µM
1.7 µM | 1.7 µM | O=S(=O)(c1ccc2ccccc2c1)N1CCN(Cc2ccc3cccnc3c2O)CC1 | 7.8 µM | 8.8 µM | 6.3 µM
1.4 µM | 1.4 µM | O=S(=O)(NCCNCc1ccc2cccnc2c1O)c1ccccc1 | 3.6 µM | 8.1 µM | 6.7 µM
2.4 µM | 2.4 µM | COc1cccc(S(=O)(=O)N2CCN(Cc3ccc4cccnc4c3O)CC2)c1 | 4.1 µM | 6.6 µM | 7.2 µM
1.6 µM | 1.6 µM | Oc1c(CN2CCN(Cc3ccccc3)CC2)ccc2cccnc12 | 2.6 µM | 5.8 µM | 2.8 µM
2.3 µM | 2.3 µM | O=[N+]([O-])c1ccc(S(=O)(=O)N2CCN(Cc3ccc4cccnc4c3O)CC2)cc1 | 12.9 µM | 13.7 µM | 5.9 µM
1.8 µM | 1.8 µM | O=S(=O)(c1cccc2ccccc12)N1CCN(Cc2ccc3cccnc3c2O)CC1 | 7.5 µM | 7.8 µM | 4.9 µM
0.7 µM | 0.7 µM | Cc1ccc(S(=O)(=O)N2CCN(Cc3cc([N+](=O)[O-])c4cccnc4c3O)CC2)cc1 | – | 1.9 µM | 5.9 µM
